The values that follow come from PubChem BioAssay AID463145 (The Scripps Research Institute Molecular Screening Center, 2010).

The test addresses Bile acid receptor (Homo sapiens) (UniProt Q96RI1). Kind of test: activation of FXR ligand-binding domain – cell-based, luciferase luminescence, assay provider, powder samples, selectivity assay for RORA inverse agonist project, late-stage follow-up (AID 463145). As to conditions: HEK293T GAL4-FXR LBD luciferase reporter, 18-24 h; at 10 µM; hits give high values. Put shortly:
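Material: HEK293T GAL4-FXR LBD luciferase reporter cells / Compound dosing: one dose, 10 µM nominal / Timing: 20 h compound treatment / Technique: luciferase luminescence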

The source made the active and inactive calls.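 How the source made its calls: active means FXR activation with a fold change above 2; inactive means the rest.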

Bile acid receptor (Homo sapiens), sequence (Q96RI1 whole entry, looked up, the tested form may be a part): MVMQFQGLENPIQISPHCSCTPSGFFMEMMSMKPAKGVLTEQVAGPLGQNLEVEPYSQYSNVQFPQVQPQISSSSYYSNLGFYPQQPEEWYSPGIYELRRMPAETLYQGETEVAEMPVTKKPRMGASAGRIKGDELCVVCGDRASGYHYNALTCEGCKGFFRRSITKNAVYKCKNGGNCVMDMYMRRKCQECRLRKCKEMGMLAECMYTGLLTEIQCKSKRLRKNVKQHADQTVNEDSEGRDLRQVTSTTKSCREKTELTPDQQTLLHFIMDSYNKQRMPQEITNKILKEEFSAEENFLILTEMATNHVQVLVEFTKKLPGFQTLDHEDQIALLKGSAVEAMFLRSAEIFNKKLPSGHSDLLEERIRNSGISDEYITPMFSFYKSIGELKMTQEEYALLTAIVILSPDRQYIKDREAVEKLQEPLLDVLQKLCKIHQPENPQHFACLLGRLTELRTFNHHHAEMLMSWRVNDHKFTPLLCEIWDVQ

Take `O=C(Nc1ccc(C(O)(C(F)(F)F)C(F)(F)F)cc1)c1ccccc1C(F)(F)F`: the fold change is 0.846 (inactive).

In the case of `O=S(=O)(Nc1ccc(C(O)(C(F)(F)F)C(F)(F)F)cc1)c1cccs1`, the fold change was 1.21 (inactive). `O=C(Nc1ccc(C(O)(C(F)(F)F)C(F)(F)F)cc1)c1ccc(F)cc1Cl`: the fold change is 1.07 (inactive). The result for `O=C(Nc1ccc(C(O)(C(F)(F)F)C(F)(F)F)cc1)c1ccc(F)cc1F` reads 1.52 (inactive); that for `O=C(Nc1ccc(C(O)(C(F)(F)F)C(F)(F)F)cc1)c1c(F)cccc1F`, 1.06 (inactive); that for `O=C(Nc1ccc(C(O)(C(F)(F)F)C(F)(F)F)cc1)c1ccc(Cl)cc1`, 1.14 (inactive).
